Screens deposited in PubChem BioAssay by several laboratories.
Diaph inh CS – counter-screen for diaphorase-based assays: diaphorase inhibitors and chemical oxidizers; diaphorase resazurin-to-resorufin fluorescence, NADH, 16 min; bacterial (C. kluyveri) enzyme, not human; inhibition, % at 20 µM; 190,000 tested, 0.69% active; AID 1217;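 active means primary screen inhibition at 20 µM above a set limit, cut at about 50% in these data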
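Benchmarks: positive control wells lacking NADH, neutral wells with DMSO only. System: bacterial diaphorase enzyme (C. kluyveri). Input: 0.14 U/mL diaphorase, enzyme working solution. Detection: resorufin fluorescence, excitation 544 nm, emission 590 nm. Times: 16-min room-temperature incubation before reading.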
TbHK1 inh – blocks Trypanosoma brucei hexokinase 1 activity; recombinant TbHK1, G6PDH-coupled NADH A340; inhibition, % at 10 µM; 220,000 tested, 0.11% active; AID 1430;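 active means inhibition of 50% or more in the single-dose primary screen; inactive means inhibition below 50%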
PfG6PD inh – PfG6PD (Plasmodium falciparum) enzyme inhibition; PfGluPho enzyme, NADPH resazurin-diaphorase fluorescence; inhibition, % at 20 µM; 350,000 tested, 0.78% active;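 active means inhibition reaching at least a set limit at 20 µM in the primary screen, cut at about 59% in these data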
G6PDH counter – counter-screen for G6PDH assay hits: L. mesenteroides G6PDH inhibition | Purified L. mesenteroides G6PDH, diaphorase/resazurin coupled fluorescence, 45 min | 200,000 tested, 0.12% active | inhibition, % at 5 µM; in the data active means inhibition above about 50%
HKDC1 inhibitor – inhibitors of human hexokinase HKDC1. AID 493160. inhibition, % at 20 µM. 340,000 tested, 0.16% active. recombinant HKDC1, G6PDH/diaphorase resazurin coupled fluorescence;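 active means inhibition above about 35% when tested at 20 µM, limit read from the data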
Target sequence (Q2TB90 whole entry, looked up): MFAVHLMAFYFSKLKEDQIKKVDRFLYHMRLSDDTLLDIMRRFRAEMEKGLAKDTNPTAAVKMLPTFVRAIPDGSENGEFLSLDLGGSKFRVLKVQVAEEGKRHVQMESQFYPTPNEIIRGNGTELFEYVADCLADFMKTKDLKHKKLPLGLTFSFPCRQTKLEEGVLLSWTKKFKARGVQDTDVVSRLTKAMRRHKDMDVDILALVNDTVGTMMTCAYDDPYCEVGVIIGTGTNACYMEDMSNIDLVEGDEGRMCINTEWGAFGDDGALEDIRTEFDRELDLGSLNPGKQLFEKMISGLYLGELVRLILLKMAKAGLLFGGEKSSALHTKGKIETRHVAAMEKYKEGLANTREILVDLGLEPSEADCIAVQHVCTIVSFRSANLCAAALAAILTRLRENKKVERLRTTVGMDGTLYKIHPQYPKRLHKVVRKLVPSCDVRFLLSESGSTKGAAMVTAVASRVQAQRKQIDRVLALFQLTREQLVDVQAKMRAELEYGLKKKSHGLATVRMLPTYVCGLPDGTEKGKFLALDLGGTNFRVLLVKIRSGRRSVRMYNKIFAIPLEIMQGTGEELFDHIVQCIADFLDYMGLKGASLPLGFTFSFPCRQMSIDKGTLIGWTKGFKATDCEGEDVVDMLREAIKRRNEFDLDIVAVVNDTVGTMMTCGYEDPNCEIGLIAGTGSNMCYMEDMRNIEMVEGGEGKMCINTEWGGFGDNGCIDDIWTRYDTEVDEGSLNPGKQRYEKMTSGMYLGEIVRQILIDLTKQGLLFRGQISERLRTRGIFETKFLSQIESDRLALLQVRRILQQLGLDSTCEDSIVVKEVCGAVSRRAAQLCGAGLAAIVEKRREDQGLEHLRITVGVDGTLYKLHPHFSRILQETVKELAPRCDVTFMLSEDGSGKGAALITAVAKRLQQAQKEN
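Assay system: recombinant HKDC1 hexokinase; detection: coupled resazurin fluorescence, excitation 525 nm, emission 613 nm; benchmarks: DMSO-plus-enzyme-mix negative control, buffer-substituted positive control; compound dosing: single 20 µM dose; schedule: 90 min at room temperature in dark; also added: glucose plus 1 mM ATP as hexokinase substrates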
PfG6PD confirm – confirmation of Plasmodium falciparum G6PD inhibitors | shares compounds with PfG6PD inh | recombinant PfGluPho, NADPH-diaphorase-resazurin fluorescence | inhibition, % at 20 µM | 2,400 tested, 34% active;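 active means inhibition of at least 50% at 20 µM in any single replicate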
Diaphorase 10uM – counter-screen for P. falciparum G6PD inhibitors: diaphorase inhibitors, oxidizers; shares compounds with PfG6PD inh; diaphorase-coupled resazurin reduction, fluorescence, NADPH 10 uM; inhibition, % at 20 µM; 820 tested, 39% active; AID 504862;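 active means average inhibition reaching 50% or more with the compound at 20 µM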;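 further: resorufin red fluorescence formed as diaphorase reduces resazurin using NADPH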
Diaph ctr 30uM – inhibits diaphorase or oxidizes, flagging false PfG6PD hits | Diaphorase/resazurin coupled assay, resorufin fluorescence, 30 uM NADPH | AID 504863 | 820 tested, 29% active | shares compounds with PfG6PD inh | inhibition, % at 20 µM;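 active means inhibition averaging 50% or more, tested at 20 µM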
Each line names hits and unclear results; the compound was inactive in the other large screens (follow-up assays come after a bar, where shown). Rows were chosen to be rich in hits. Some 1.2% of all compounds tested hit in one or more screens of this group.

CC(=O)Nc1ccc2c(O)cc(S(=O)(=O)O)cc2c1	none (no result: Diaph inh CS, TbHK1 inh, G6PDH counter)
CC1N(C)c2cccc3cccc(c23)N1C	PfG6PD inh 69 | PfG6PD confirm 53 | Diaphorase 10uM inactive | Diaph ctr 30uM inactive
c1csc(-c2nc3nc4ccccc4nc3n2Cc2ccc3c(c2)OCO3)c1	PfG6PD inh 72 | PfG6PD confirm inactive
O=C(COC(=O)c1ccccc1C(=O)c1ccc(Cl)cc1)NCc1ccccc1	PfG6PD inh 81 | PfG6PD confirm inactive
COc1ccccc1OCCNC(=O)c1ccc(C)c(S(=O)(=O)N2CCOCC2)c1	none (no result: Diaph inh CS, TbHK1 inh, G6PDH counter)
O=c1c2cc([N+](=O)[O-])ccc2sn1-c1ccccc1	PfG6PD inh 121 (no result: Diaph inh CS, TbHK1 inh, G6PDH counter, HKDC1 inhibitor) | PfG6PD confirm 105 | Diaphorase 10uM inactive | Diaph ctr 30uM inactive
COc1cc(C(=O)N[C@H](C(=O)OCC(=O)NC2CCCCCC2)C(C)C)cc(OC)c1OC	none (no result: Diaph inh CS, TbHK1 inh, G6PDH counter)
Cc1ccc(C)c2[nH]c(=O)c(C(c3nnnn3CCc3ccccc3)N3CCOCC3)cc12 (stereo not drawn)	none
O=C(NCCc1ccc(OC(F)F)cc1)C1CC(=O)N(c2ccc3c(c2)OCCO3)C1 (stereo not drawn)	none (no result: Diaph inh CS, TbHK1 inh, G6PDH counter)
CN(c1ccc(C(=O)Nc2cccc(O)c2)cc1)S(=O)(=O)c1ccccc1	PfG6PD inh 59 (no result: Diaph inh CS, TbHK1 inh, G6PDH counter) | PfG6PD confirm inactive
COc1cccc(-n2c(=S)sc3c(=O)n(-c4ccccc4OC)c(=S)[nH]c32)c1	none
CC(C)c1ccc(NC(=O)c2ccc(Br)o2)cc1	PfG6PD inh 81 | PfG6PD confirm inactive
O=C(CSc1nc2ccc(Cl)cc2[nH]1)Nc1ccc2[nH]c(=O)[nH]c2c1	PfG6PD inh 60 (no result: Diaph inh CS, TbHK1 inh, G6PDH counter) | PfG6PD confirm inactive
CN1c2cccc3cccc(c23)N(C)C1c1cccs1	none
CCCCn1c(N)c(N(CCOC)C(=O)C2CCN(C(=O)c3ccc(F)cc3)CC2)c(=O)[nH]c1=O	none (no result: Diaph inh CS, TbHK1 inh, G6PDH counter)
Cc1[nH]c2ccccc2c1/C=N/Nc1ccccn1	none (no result: PfG6PD inh, HKDC1 inhibitor)
CC1CCc2sc(C(=O)NN=C3CCCC3)cc2C1 (stereo not drawn)	none (no result: Diaph inh CS, TbHK1 inh, G6PDH counter, HKDC1 inhibitor)
O=[N+]([O-])c1ccc(Sc2cccc3cccnc23)c([N+](=O)[O-])c1	PfG6PD inh 148 | PfG6PD confirm 99 | Diaphorase 10uM 71 | Diaph ctr 30uM 61
Cc1nc2oc3c(NCc4ccccn4)ncnc3c2c2c1COC(C)(C)C2	none
Cc1ccc([C@H]2N[C@]3(CCCN(Cc4ccc(Cl)cc4)C3=O)[C@H]3C(=O)N(C)C(=O)[C@@H]23)cc1	none (no result: Diaph inh CS, TbHK1 inh, G6PDH counter, HKDC1 inhibitor)
Cc1cnc(C=NNC(N)=S)c2cccc(N)c12	PfG6PD inh 106 (no result: Diaph inh CS, TbHK1 inh, G6PDH counter) | PfG6PD confirm 66 | Diaphorase 10uM inactive | Diaph ctr 30uM inactive
CS(=O)(=O)N(CC(=O)N1CCc2ccccc2C1)c1ccccc1F	none (no result: Diaph inh CS, TbHK1 inh, G6PDH counter)
CC(=O)c1cccc(NC(=O)c2ccc(N(C)S(=O)(=O)c3ccc(C)cc3)cc2)c1	PfG6PD inh 63 (no result: Diaph inh CS, TbHK1 inh, G6PDH counter) | PfG6PD confirm inactive
COc1ccc(NC(=S)Nc2ccc3nsnc3c2)cc1	Diaph inh CS 59, PfG6PD inh 89, G6PDH counter 57 | PfG6PD confirm inactive
O=C(Nc1cccc(F)c1)c1ccc(-c2ccccc2C(F)(F)F)o1	none (no result: PfG6PD inh, HKDC1 inhibitor)
COc1ccc(/C=N/Nc2ccc([N+](=O)[O-])cc2)cc1O	PfG6PD inh 81 (no result: Diaph inh CS, TbHK1 inh, G6PDH counter) | PfG6PD confirm inactive
O=C(NCC(c1ccco1)N1CCN(c2ccccc2)CC1)C1CCCCC1 (stereo not drawn)	none (no result: Diaph inh CS, TbHK1 inh, G6PDH counter, HKDC1 inhibitor)
Cc1ccc(Nc2nnc(SCC(=O)c3c(N)n(C4CC4)c(=O)[nH]c3=O)s2)cc1C	PfG6PD inh 64 (no result: Diaph inh CS, TbHK1 inh, G6PDH counter) | PfG6PD confirm inactive
O=C(CNc1cccc2ccccc12)N/N=C/c1ccccn1	PfG6PD inh 60 (no result: Diaph inh CS, G6PDH counter) | PfG6PD confirm inactive
Cc1ccc2nc(N3C(=O)C(O)=C(C(=O)c4ccc(C)o4)C3c3ccco3)sc2c1 (stereo not drawn)	none (no result: Diaph inh CS, TbHK1 inh, G6PDH counter)
O=C1c2ccccc2C2(c3cc(C(F)(F)F)cc(C(F)(F)F)c3)NCCN12 (stereo not drawn)	none (no result: Diaph inh CS, TbHK1 inh, G6PDH counter)
O=[N+]([O-])/C(C(Cl)=C(Cl)Cl)=C1\Nc2ccccc2O1	none (no result: Diaph inh CS, G6PDH counter)
O=C(O)c1ccccc1C(=O)c1ccc2c(c1)N(Cc1cccc(F)c1)C(=O)CO2	PfG6PD inh 93 | PfG6PD confirm 58 | Diaphorase 10uM 58 | Diaph ctr 30uM 52
COc1cccc(OC)c1C(=O)NC(C)CCc1ccccc1 (stereo not drawn)	none (no result: Diaph inh CS, TbHK1 inh, G6PDH counter)
